Test results published in ChEMBL document CHEMBL1154688, “Selective Kv1.5 blockers: development of (R)-1-(methylsulfonylamino)-3-[2-(4-methoxyphenyl)ethyl]-4-(4-methoxyphenyl)-2-imidazolidinone (KVI-020/WYE-160020) as a potential treatment for atrial arrhythmia” (J Med Chem, 2009).
pIC50: −log10 of the molar value. In brackets after ≈: the same amount, converted by molar mass.

Experiments:
[1] = target: Potassium voltage-gated channel subfamily A member 5 (Homo sapiens, UniProt P22460); assay: Inhibition of human Kv1.5 expressed in CHO cells by patch-clamp technique; assay type: cell-based
Potassium voltage-gated channel subfamily A member 5, sequence (P22460 whole entry): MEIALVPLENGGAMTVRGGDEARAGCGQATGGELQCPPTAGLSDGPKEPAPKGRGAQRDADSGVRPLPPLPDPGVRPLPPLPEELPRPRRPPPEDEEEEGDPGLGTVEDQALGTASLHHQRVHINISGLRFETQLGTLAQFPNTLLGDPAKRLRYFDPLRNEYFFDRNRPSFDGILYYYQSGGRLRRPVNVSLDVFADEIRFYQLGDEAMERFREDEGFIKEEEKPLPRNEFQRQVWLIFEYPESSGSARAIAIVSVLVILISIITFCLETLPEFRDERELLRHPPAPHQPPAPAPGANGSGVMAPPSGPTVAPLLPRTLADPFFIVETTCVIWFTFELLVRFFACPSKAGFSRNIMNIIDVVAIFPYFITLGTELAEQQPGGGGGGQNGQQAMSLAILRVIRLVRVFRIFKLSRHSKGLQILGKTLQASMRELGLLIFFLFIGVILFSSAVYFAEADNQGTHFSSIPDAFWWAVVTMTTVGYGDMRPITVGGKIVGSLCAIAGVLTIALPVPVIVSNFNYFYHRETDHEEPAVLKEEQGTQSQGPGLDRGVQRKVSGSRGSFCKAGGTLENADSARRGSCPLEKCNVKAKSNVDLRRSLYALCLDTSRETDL
Procedure, shortened: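 Human Kv1.5 stably expressed in CHO cells. IC50 was determined by automated patch clamp on the IonWorks platform.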

[2] = Aqueous solubility at pH 7.4 by direct UV method; assay type: physicochemical; conditions: aqueous medium
Procedure, shortened: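 Solubility measured in pH 7.4 buffer with direct UV read-out.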

[3] = Metabolic stability in human liver microsomes assessed as half life; assay type: ADME, Microsome
Procedure, shortened: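 Test compound at 1 μM incubated with 1 mg/mL male beagle dog or male human liver microsomal protein. Half-life was determined from compound loss.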

CYP3A4 = CYP3A4 (Homo sapiens, UniProt P08684); assay: Inhibition of CYP3A4 at 3 uM by fluorescent method; assay type: ADME
CYP3A4, sequence (P08684 whole entry): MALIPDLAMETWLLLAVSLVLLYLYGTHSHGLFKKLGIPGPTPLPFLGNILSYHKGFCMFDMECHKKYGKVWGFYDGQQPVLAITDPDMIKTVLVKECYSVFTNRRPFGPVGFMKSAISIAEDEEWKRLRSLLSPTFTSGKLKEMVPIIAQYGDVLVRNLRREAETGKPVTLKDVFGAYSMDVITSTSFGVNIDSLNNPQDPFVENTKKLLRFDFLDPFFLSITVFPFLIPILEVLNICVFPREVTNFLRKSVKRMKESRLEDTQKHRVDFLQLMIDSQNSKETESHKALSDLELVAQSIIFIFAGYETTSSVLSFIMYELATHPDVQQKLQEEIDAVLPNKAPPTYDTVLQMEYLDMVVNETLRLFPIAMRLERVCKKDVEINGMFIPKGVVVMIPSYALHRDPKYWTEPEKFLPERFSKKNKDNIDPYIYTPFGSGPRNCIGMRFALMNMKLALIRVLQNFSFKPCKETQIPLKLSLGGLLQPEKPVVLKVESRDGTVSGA
Procedure, shortened: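 CYP3A4 inhibition measured by a fluorescent method.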

[4] = target: Voltage-gated inwardly rectifying potassium channel KCNH2 (Homo sapiens, UniProt Q12809); assay: Inhibition of human ERG by patch-clamp technique
Voltage-gated inwardly rectifying potassium channel KCNH2, sequence (Q12809 whole entry): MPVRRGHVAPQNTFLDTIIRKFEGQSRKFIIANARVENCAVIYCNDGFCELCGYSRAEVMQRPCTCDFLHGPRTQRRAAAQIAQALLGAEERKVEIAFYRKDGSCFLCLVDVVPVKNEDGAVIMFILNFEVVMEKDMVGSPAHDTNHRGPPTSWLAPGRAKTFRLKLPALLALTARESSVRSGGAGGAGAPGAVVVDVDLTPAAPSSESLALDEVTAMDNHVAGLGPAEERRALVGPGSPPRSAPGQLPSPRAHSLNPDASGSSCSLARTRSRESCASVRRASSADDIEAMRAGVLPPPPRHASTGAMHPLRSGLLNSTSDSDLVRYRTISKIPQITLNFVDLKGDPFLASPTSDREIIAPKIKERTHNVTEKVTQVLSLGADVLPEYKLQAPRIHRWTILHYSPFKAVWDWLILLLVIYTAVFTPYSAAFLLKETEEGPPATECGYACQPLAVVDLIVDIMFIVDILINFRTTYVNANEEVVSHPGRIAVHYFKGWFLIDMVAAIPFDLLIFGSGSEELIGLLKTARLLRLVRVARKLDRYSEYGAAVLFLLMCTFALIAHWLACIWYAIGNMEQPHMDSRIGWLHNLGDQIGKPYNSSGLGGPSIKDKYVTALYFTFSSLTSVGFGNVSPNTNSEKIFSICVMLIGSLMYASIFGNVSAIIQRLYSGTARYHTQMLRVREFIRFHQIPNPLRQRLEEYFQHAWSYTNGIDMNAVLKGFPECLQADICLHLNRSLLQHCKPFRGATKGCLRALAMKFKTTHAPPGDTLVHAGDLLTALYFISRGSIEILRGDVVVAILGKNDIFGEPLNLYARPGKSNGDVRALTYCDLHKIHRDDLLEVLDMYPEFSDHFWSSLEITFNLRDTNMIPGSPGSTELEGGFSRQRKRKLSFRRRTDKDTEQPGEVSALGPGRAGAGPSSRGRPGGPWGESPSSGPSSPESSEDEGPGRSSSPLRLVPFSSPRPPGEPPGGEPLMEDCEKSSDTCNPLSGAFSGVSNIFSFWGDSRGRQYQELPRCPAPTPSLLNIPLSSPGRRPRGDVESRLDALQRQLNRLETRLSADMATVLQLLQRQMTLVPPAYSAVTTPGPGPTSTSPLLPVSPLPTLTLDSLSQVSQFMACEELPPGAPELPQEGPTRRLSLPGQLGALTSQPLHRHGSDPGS

pIC50 [1]	solubility [2] [µg/mL]	half-life [3] [min]	inhibition at 3 µM (CYP3A4) [%]	SMILES	pIC50 [4]
6.21	17 (≈ 40.7 µM)	13	77	COc1ccc(CCN2C(=O)N(NS(C)(=O)=O)CC2c2ccc(C)c(C)c2)cc1 (stereo not drawn)	4.80
6.62	42 (≈ 104 µM)	18	58	COc1ccc(CCN2C(=O)N(NS(C)(=O)=O)CC2c2ccc(C)cc2)cc1 (stereo not drawn)	4.95
6.60	13 (≈ 28.4 µM)	30	67	COc1ccc(CCN2C(=O)N(NS(C)(=O)=O)CC2c2ccc(C(F)(F)F)cc2)cc1 (stereo not drawn)	5.04
6.28	4 (≈ 8.45 µM)	15	53	COc1ccc([C@H]2CN(NS(C)(=O)=O)C(=O)N2CCc2ccc(OC(F)(F)F)cc2)cc1	5.25
6.47	1 (≈ 2.02 µM)	3	82	COc1ccc(CCN2C(=O)N(NS(=O)(=O)Cc3ccccc3)C[C@@H]2c2ccc(OC)cc2)cc1	5.36
5.13	100 (≈ 216 µM)	30	50	COCCOc1ccc(C2CN(NS(C)(=O)=O)C(=O)N2CCc2ccc(OC)cc2)cc1 (stereo not drawn)	
6.80	1 (≈ 2.33 µM)	30	78	COc1ccc(CCN2C(=O)N(NS(C)(=O)=O)CC2c2ccc(C3CC3)cc2)cc1 (stereo not drawn)	5.08
6.48	100 (≈ 238 µM)	16	50	COc1ccc(CCN2C(=O)N(NS(C)(=O)=O)C[C@@H]2c2ccc(OC)cc2)cc1	4.57
6.70	4 (≈ 9.44 µM)	30	27	COc1ccc(CCN2C(=O)N(NS(C)(=O)=O)CC2c2ccc(Cl)cc2)cc1 (stereo not drawn)	
